Data taken from ChEMBL document CHEMBL1772940, “Design and synthesis of potent and selective aldose reductase inhibitors based on pyridylthiadiazine scaffold” (Eur J Med Chem, 2011).

Experiments:
[1] = test system: Aldehyde reductase AKR1A1 (Rattus norvegicus); test: Inhibition of Wistar rat kidney aldehyde reductase at 50 uM by spectrophotometric analysis
[2] = target: Aldo-keto reductase family 1 member B1 (Rattus norvegicus, UniProt P07943); test: Inhibition of Wistar rat lens aldose reductase 2 by spectrophotometric analysis
Method in brief: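 Partially purified lens enzyme (homogenized in cold water, centrifuged 30 min at 0–4 °C, ammonium sulfate 40/50/75% cuts). Mix without DL-glyceraldehyde was preincubated 10 min at 32 °C; the NADPH drop was read at 340 nm at 32 °C in pH 6.2 phosphate, with the substrate-free rate subtracted. At least four concentrations (10^-4–10^-8 M), triplicate; IC50 from log concentration-response regression.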

Structure (SMILES)	inhibition [1]	IC50 [2]
COc1ccc(CN2CN(CC(=O)O)c3ncc(Cl)cc3S2(=O)=O)cc1	32.3%	6540 nM
COc1ccc(CN2CN(CC(=O)O)c3ncc(C)cc3S2(=O)=O)cc1	17.7%	6270 nM
O=C(O)CN1CN(Cc2ccc(C(F)(F)F)cc2)S(=O)(=O)c2cc(Br)cnc21	43.3%	965 nM
Cc1cnc2c(c1)S(=O)(=O)N(Cc1ccc(C(F)(F)F)cc1)CN2CC(=O)O	20.5%	1000 nM
O=C(O)CN1CN(Cc2ccc(C(F)(F)F)cc2)S(=O)(=O)c2cc(Cl)cnc21	42.3%	1010 nM
COc1ccc(CN2CN(CC(=O)O)c3ncc(Br)cc3S2(=O)=O)cc1	27.9%	11300 nM
Cc1cnc2c(c1)S(=O)(=O)N(Cc1cccc([N+](=O)[O-])c1)CN2CC(=O)O	23.2%	143 nM

Stronger by IC50 [2], values ahead:

inhibition [1]	IC50 [2]	Structure (SMILES)
24.6%	127 nM	Cc1cnc2c(c1)S(=O)(=O)N(Cc1ccc(Br)cc1F)CN2CC(=O)O
31.5%	98 nM	O=C(O)CN1CN(Cc2cccc([N+](=O)[O-])c2)S(=O)(=O)c2cc(Br)cnc21
40.2%	93 nM	O=C(O)CN1CN(Cc2cccc([N+](=O)[O-])c2)S(=O)(=O)c2cc(Cl)cnc21
35.4%	84 nM	Cc1cnc2c(c1)S(=O)(=O)N(Cc1cc(F)c(F)cc1F)CN2CC(=O)O
44.9%	69 nM	O=C(O)CN1CN(Cc2ccc(Br)cc2F)S(=O)(=O)c2cc(Br)cnc21
44.2%	66 nM	O=C(O)CN1CN(Cc2cc(F)c(F)cc2F)S(=O)(=O)c2cc(Br)cnc21
36.6%	44 nM	O=C(O)CN1CN(Cc2ccc(Br)cc2F)S(=O)(=O)c2cc(Cl)cnc21
36.5%	38 nM	O=C(O)CN1CN(Cc2cc(F)c(F)cc2F)S(=O)(=O)c2cc(Cl)cnc21
